For 12 compounds, IC50 results are on record in ChEMBL document CHEMBL2429863, “Cytotoxic deoxybenzoins and diphenylethylenes from Arundina graminifolia” (J Nat Prod, 2013).

Common to all, as to type: functional, cell-based
The nature of assay [1]: Cytotoxicity against human SH-SY5Y cells after 48 hrs by MTT assay. The procedure, abridged:
(§1)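 Tumor cells from ATCC, grown in RPMI1640 or DMEM with 10% FBS at 37 °C, 5% CO2. Adherent cells plated and allowed to attach 12 h; suspension cells seeded just before dosing at 1 × 10^5 cells/mL. Compounds at various concentrations in triplicate for 48 h; paclitaxel positive control. MTT added for 4 h at 37 °C, then lysis with 20% SDS–50% DMF; formazan read colorimetrically.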
A general note: Tetrazolium dyes change colour on reduction, which living cells bring about.

Another assay has as its system MCF7. Briefly: Cytotoxicity against human MCF7 cells after 48 hrs by MTT assay. As to conditions: MCF7, 48 h. The procedure, abridged:
as §1

The test system of the next assay is NB-4. Briefly: Cytotoxicity against human NB4 cells after 48 hrs by MTT assay. To be noted: NB-4, 48 h. The procedure, abridged:
as §1

The subject of the next assay is PC-3. Briefly: Cytotoxicity against human PC3 cells after 48 hrs by MTT assay. As to conditions: PC-3, 48 h. The procedure, abridged: as §1
In the next assay the test system is A549. The assay is described as follows: Cytotoxicity against human A549 cells after 48 hrs by MTT assay. To be noted: A549, 48 h. The procedure, abridged:
as §1

Take `COc1ccc(C(=O)Cc2cc(OC)c3c(c2)OC(C)(C)CC3=O)cc1`: the concentration for half-maximal inhibition (IC50) in assay [1] is above 10 µM; with MCF7 it was 8.5 µM; with NB-4, above 10 µM; with PC-3, above 10 µM; in the assay with A549, 6.4 µM.
With `CC(C)CCC(=O)c1c(O)cc(CC(=O)c2ccccc2)cc1O`, the half-inhibitory concentration (IC50) in assay [1] was 3.2 µM; with MCF7, 5.5 µM; with NB-4 it was 2.1 µM; with PC-3, 6.8 µM; in the assay with A549, 5.2 µM.
Turning to `COc1ccc(C(=O)Cc2cc(O)c3c(c2)OCC(C)=CC3=O)cc1`, the IC50 (in assay [1]; in the assay with MCF7; in the assay on NB-4; in the assay on PC-3; in the assay with A549) was above 10 µM in each case.
As to `COc1cc(/C=C/c2cc(O)c(CCO)c(O)c2)cc(OC)c1`, the IC50 in assay [1] was found to be 6.2 µM; with MCF7, 5.9 µM; in the assay on NB-4, 4.8 µM; with PC-3 it was 8.7 µM; with A549, 5.5 µM.
In assay [1], `CC(=O)O[C@H]1C(=O)[C@@]2(C)[C@H]([C@H](OC(=O)c3ccccc3)[C@]3(O)C[C@H](OC(=O)[C@H](O)[C@@H](NC(=O)c4ccccc4)c4ccccc4)C(C)=C1C3(C)C)[C@]1(OC(C)=O)CO[C@@H]1C[C@@H]2O` [PACLITAXEL] showed an IC50 of 0.2 µM.
`CC(=O)Oc1cc(CC(=O)c2ccccc2)cc2oc(C(C)C)cc(=O)c12`: the half-inhibitory concentration (IC50) (in assay [1]; in the assay on MCF7; in the assay on NB-4; in the assay on PC-3; in the assay with A549) was above 10 µM throughout.
In the case of `COc1ccc(C(=O)Cc2cc(O)c3c(c2)OC(C)(C)CC3=O)cc1`, the half-inhibitory concentration (IC50) (in assay [1]; with MCF7; with NB-4; with PC-3; in the assay on A549) was above 10 µM in each case.
For the compound `COc1ccc(C(=O)Cc2cc(O)c(C(=O)CCC(C)C)c(O)c2)cc1`, the 50% inhibitory concentration (IC50) (in assay [1]; with MCF7; in the assay with NB-4; in the assay with PC-3; with A549) was above 10 µM each time.
Take `OCCc1c(O)cc(/C=C/c2cc(O)cc(O)c2)cc1O`: the IC50 in assay [1] amounted to 7.8 µM; in the assay with MCF7, 6.4 µM; in the assay on NB-4, 5.5 µM; with PC-3, 5.6 µM; with A549 it was 8.1 µM.
As for `COc1cc(/C=C/c2cc(O)cc(O)c2)cc(O)c1CCO`, the IC50 came out at 4.5 µM in assay [1]; 5.3 µM in the assay on MCF7; 3.3 µM in the assay with NB-4; 2.2 µM with PC-3; 6.5 µM in the assay with A549.
Regarding `CC(C)c1cc(=O)c2c(O)cc(CC(=O)c3ccccc3)cc2o1`, the IC50 (in assay [1]; with MCF7; in the assay with NB-4; in the assay on PC-3; in the assay with A549) was above 10 µM each time.
Take `CC1=CC(=O)c2c(O)cc(CC(=O)c3ccc(O)cc3)cc2OC1`: the IC50 in assay [1] stood at 1.8 µM; with MCF7 it was 5.4 µM; with NB-4, 7.6 µM; with PC-3 it was 3.4 µM; with A549 it was 2.2 µM.

As usually defined, the IC50 is the midpoint of a concentration-inhibition curve.
